Calls of active or inactive are those of the source. No cut-off for these calls is given here.
What was measured:
Cryptococcus neoformans [1] = assay: Synergistic antifungal activity against Cryptococcus neoformans assessed as potentiation of VRC antifungal activity by measuring VRC incubated for 48 hrs in presence of fluconazole by checkerboard microdilution assay; type: functional, organism-based
Cryptococcus neoformans [2] = assay: Synergistic antifungal activity against Cryptococcus neoformans assessed as potentiation of ITC antifungal activity by measuring ITC incubated for 48 hrs in presence of fluconazole by checkerboard microdilution assay; type: functional, organism-based
Candida albicans [3] = assay: Synergistic antifungal activity against Candida albicans 4108 assessed as fluconazole MIC incubated for 48 hrs in presence of fluconazole by microdilution assay (reference value: fluconazole alone MIC = >[…] ug/ml); type: functional
Candida albicans [4] = assay: Synergistic antifungal activity against azole-resistant Candida albicans assessed as potentiation of VRC antifungal activity by measuring VRC incubated for 48 hrs in presence of fluconazole by checkerboard microdilution assay; type: functional
Candida albicans [5] = assay: Inhibition of pre-formed biofilms in Candida albicans 0304103 at 64 ug/ml incubated for 24 hrs in presence of fluconazole by XTT reduction assay; type: functional; settings: dose 64.0 µg/ml
Summary of the method: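 Mature biofilms grown 24 h at 37 °C from C. albicans 0304103 (1.0 × 10⁶ CFU/mL in RPMI 1640), then treated with drugs alone or combined as in the formation assay; viability by XTT reduction at OD490. Three independent experiments; t-test versus control.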

Candida albicans [6] = assay: Antifungal activity against Candida albicans 0304103 infected in ICR mouse model of candidiasis assessed as reduction in kidney fungal burden at 10 mg/kg, ip dosed 24 hrs post infection and measured after 5 days; type: functional, organism-based; settings: time 5.0 day
Candida albicans [7] = assay: Induction of morphological changes in Candida albicans assessed as reduction in morphological conversion from yeast to hypha forms at 32 ug/ml incubated for 3 hrs by inverse fluorescence microscopy; type: functional, organism-based; settings: dose 32.0 µg/ml
Summary of the method: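 Exponential-phase C. albicans were suspended in Spider medium ([…], 2% NaHCO₃, […]) at 2 × 10⁶ cells/mL. Drugs were added alone or combined, with DMSO as control. After 3 h at 37 °C, cells were imaged by inverted fluorescence microscopy. Three independent experiments were run.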

Candida albicans [8] = assay: Synergistic antifungal activity against Candida albicans 4108 assessed as potentiation of fluconazole antifungal activity by measuring FICI incubated for 48 hrs in presence of fluconazole by checkerboard microdilution assay; type: functional
Candida albicans [9] = assay: Synergistic antifungal activity against Candida albicans 9884 assessed as fluconazole MIC incubated for 48 hrs in presence of fluconazole by microdilution assay (reference value: fluconazole alone MIC = >[…] ug/ml); type: functional
Candida albicans [10] = assay: Antifungal activity against Candida albicans 0304103 infected in ICR mouse model of candidiasis assessed as reduction in morphological changes of budded-to-hyphal transition at 10 mg/kg, ip dosed 24 hrs post infection and measured after 5 days by H and E staining based microscopical analysis; type: functional, organism-based; settings: time 5.0 day
Summary of the method: (§1)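 Two ICR mice per group, infected and treated as in the kidney burden model (IV 5 × 10⁵ C. albicans 0304103; IP compound 10 mg/kg, fluconazole 1 mg/kg, or combination, 5 days). Kidneys fixed in 4% paraformaldehyde, paraffin-embedded, 4 μm sections, H&E stained, examined at 40× and 200×.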

Candida albicans [11] = assay: Antifungal activity against Candida albicans 0304103 infected in ICR mouse model of candidiasis assessed as reduction in fungal invasion by measuring clusters of fungal infiltration in renal pelvis/medulla at 10 mg/kg, ip dosed 24 hrs post infection and co-treated with 1 mg/kg, ip fluconazole and measured after 5 days by H and E staining based microscopical analysis; type: functional, organism-based; settings: time 5.0 day; summary of the method: as §1
Candida albicans [12] = assay: Induction of morphological changes in Candida albicans assessed as reduction in morphological conversion from yeast to hypha forms at 32 ug/ml incubated for 3 hrs in presence of 32 ug/ml fluconazole by inverse fluorescence microscopy; type: functional, organism-based; settings: dose 32.0 µg/ml
Summary of the method: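 Exponential C. albicans at 2 × 10⁶ cells/mL in Spider medium (hypha-inducing), drugs alone or combined, DMSO control; 3 h at 37 °C, then observed and photographed by inverted fluorescence microscopy. Three independent experiments.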

[13] = biological target: T1, Protein deacetylase HDAC6 (Homo sapiens, UniProt Q9UBN7); assay: Inhibition of human HDAC6 pre-incubated for 5 mins before substrate addition and measured after 30 mins by fluorescence based assay
T1 sequence (Q9UBN7 whole entry): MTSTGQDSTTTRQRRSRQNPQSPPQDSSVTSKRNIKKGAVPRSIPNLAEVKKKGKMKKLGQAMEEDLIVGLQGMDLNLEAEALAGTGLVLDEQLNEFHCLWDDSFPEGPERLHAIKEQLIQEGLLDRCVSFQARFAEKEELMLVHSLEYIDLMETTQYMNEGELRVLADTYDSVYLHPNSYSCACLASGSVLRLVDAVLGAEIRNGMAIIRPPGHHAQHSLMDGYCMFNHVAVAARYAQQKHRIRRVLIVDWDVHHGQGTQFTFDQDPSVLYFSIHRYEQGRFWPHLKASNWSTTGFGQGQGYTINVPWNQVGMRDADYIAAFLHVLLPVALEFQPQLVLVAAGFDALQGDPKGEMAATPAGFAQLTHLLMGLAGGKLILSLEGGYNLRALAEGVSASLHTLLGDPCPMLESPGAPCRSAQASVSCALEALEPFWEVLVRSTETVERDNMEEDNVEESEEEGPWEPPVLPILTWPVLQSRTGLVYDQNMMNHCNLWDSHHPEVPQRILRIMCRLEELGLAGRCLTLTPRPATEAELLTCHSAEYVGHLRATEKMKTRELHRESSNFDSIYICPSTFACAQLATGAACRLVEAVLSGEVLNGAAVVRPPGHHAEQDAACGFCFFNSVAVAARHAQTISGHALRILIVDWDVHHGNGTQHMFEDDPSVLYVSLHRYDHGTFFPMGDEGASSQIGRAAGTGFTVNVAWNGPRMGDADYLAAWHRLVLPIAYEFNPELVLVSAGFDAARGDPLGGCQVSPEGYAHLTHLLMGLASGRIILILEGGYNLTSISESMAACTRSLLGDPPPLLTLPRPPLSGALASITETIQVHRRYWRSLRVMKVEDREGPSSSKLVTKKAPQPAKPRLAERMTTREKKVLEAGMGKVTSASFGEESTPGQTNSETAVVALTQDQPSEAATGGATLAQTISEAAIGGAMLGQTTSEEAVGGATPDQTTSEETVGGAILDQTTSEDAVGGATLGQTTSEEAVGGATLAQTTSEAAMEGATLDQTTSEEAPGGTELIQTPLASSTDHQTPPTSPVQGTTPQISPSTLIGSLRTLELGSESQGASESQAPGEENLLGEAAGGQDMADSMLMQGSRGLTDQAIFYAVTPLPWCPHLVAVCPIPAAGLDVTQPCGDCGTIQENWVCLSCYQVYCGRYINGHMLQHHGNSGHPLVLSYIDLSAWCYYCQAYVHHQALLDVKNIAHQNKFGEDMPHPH

Candida albicans [14] = assay: Synergistic antifungal activity against Candida albicans 0304103 assessed as potentiation of fluconazole antifungal activity incubated for 48 hrs in presence of fluconazole by checkerboard microdilution assay; type: functional, organism-based
Summary of the method: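 Checkerboard broth microdilution per CLSI M27-A3 (modified), clinical Candida isolates. Exponential cells in RPMI 1640 (MOPS-buffered) at 10³ cells/mL; fluconazole 0.25–64 μg/mL crossed with test compound 2–64 μg/mL (final). 48 h at 35 °C; OD630 read with background subtracted. MIC80 = 80% growth inhibition; FICI ≤0.5 synergy, >4 antagonism.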

With O=C(Cc1ccc(OCCCn2c3c(c4cccc(Cl)c42)CCNC3)cc1)NO the Activity (Cryptococcus neoformans [1]) was “inactive”, the Activity (Cryptococcus neoformans [2]) was “inactive” and the MIC80 (Candida albicans [3]) was 0.25 µg/mL. The “fractional inhibitory concentration index (FICI)” value (Candida albicans [4]) was 0.035, the inhibition (Candida albicans [5]) was “Active” and the Activity (Candida albicans [6]) was “inactive”. For the same molecule, the Activity (Candida albicans [7]) was “inactive”, the “fractional inhibitory concentration index (FICI)” value (Candida albicans [8]) was 0.035 and the MIC80 (Candida albicans [9]) was 0.5 µg/mL. The Activity (Candida albicans [10]) was “inactive”, the Activity (Candida albicans [11]) was “Active” and the Activity (Candida albicans [12]) was “Active”. For the same molecule, the IC50 [13] was 459 nM and the Activity (Candida albicans [14]) was “Dose-dependent effect”.
